In ChEMBL document CHEMBL3576816, “5'-Silylated 3'-1,2,3-triazolyl Thymidine Analogues as Inhibitors of West Nile Virus and Dengue Virus” (J Med Chem, 2015):
Active and inactive are the calls of the source. The calls are words filed in the database; no cut-off is given here.

Assays:
[1] = Cytotoxicity against BHK cells infected with West Nile virus replicon assessed as cell viability after 3 days by CellTiter 96 aqueous one solution cell proliferation assay; assay type: cell-based, Mesocricetus auratus; conditions: hamster, 72 h
Method in brief: (§1)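 WNV replicon BHK cells, about 3 × 10^3/well, plated without antibiotic selection; next day compound in DMSO (10 μM final for screening, or eight serial dilutions), 3 days at 37°C, 5% CO2. Tetrazolium reagent, absorbance 450 nm, triplicate means versus DMSO wells; CC50 = 50% reduction in proliferation; CC50s mean ± SD of two experiments, top dose 200 μM.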

[2] = system: Human immunodeficiency virus 1; experiment: Antiviral activity against HIV1; assay type: functional, organism-based
dengue virus type 3 = experiment: Displacement of [3H]-SAM from biotinylated Dengue virus 3 methyltransferase expressed in Escherichia coli at 20 uM preincubated for 20 mins followed by [3H]-SAM addition measured after 15 mins by scintillation counting analysis
Method in brief: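 Biotinylated refolded E. coli-expressed DENV3 MTase (580 nM) with SPA beads (1.5 mg/mL) and 20 μM competitor (compound, SAM or sinefungin) in Tris pH 7.5 buffer with NaCl, KCl, MgCl2, MnCl2, CHAPS, 20 min at 23°C; 3H-SAM (425 nM) added, 15 min at 23°C, centrifuged, scintillation proximity counting.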

[3] = target: Human immunodeficiency virus type 1 reverse transcriptase (Human immunodeficiency virus 1) (UniProt Q72547); experiment: Inhibition of HIV1 reverse transcriptase
[4] = system: unidentified influenza virus; experiment: Antiviral activity against Influenzae virus; assay type: functional, organism-based
Human betaherpesvirus 5 = experiment: Antiviral activity against Human cytomegalovirus; assay type: functional, organism-based
Hepatitis C virus = experiment: Antiviral activity against HCV; assay type: functional, organism-based; conditions: Hepacivirus hominis
West Nile virus [5] = experiment: Antiviral activity against West Nile virus infected in BHK-WII RepRen1B cells assessed as inhibition of viral replication at 10 uM after 3 days by luciferase reporter gene assay relative to control; assay type: functional; conditions: 72 h
Method in brief: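 Compound (DMSO, 10 μM final) added next day in triplicate; lycorine 1 μM served as control inhibitor. Three days on, live-cell Renilla substrate (1:1000 in phenol-red-free DME, 10% FBS) replaced medium. Luminescence measured; triplicate means compared with DMSO-alone wells.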

[6] = Cytotoxicity against BHK cells infected with West Nile virus replicon assessed as cell viability at 10 uM after 3 days by CellTiter 96 aqueous one solution cell proliferation assay relative to control; assay type: cell-based, Mesocricetus auratus; conditions: hamster, bhk, 72 h, 10 µM; method in brief: as §1
Dengue virus = experiment: Antiviral activity against Dengue virus infected in BHK pD2-hRucPac-2ATG cells assessed as inhibition of viral replication at 10 uM after 3 days by luciferase reporter gene assay relative to control; assay type: functional; conditions: 72 h
Method in brief: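 Renilla luciferase-bearing DENV subgenomic replicon BHK cells, kept on 3 μg/mL puromycin, seeded at 1.5 × 10^3/well without selection. Next day, 10 μM final compound in DMSO added to triplicate wells; MPA 1 μM as control inhibitor. After 3 days, medium swapped for live-cell Renilla substrate (1:1000, phenol-red-free DME, 10% FBS). Luminescence read; triplicate mean compared with DMSO-only wells.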

[7] = Cytotoxicity against BHK cells infected with Dengue virus replicon assessed as cell viability at 10 uM after 3 days by CellTiter 96 aqueous one solution cell proliferation assay relative to control; assay type: cell-based, Mesocricetus auratus; conditions: hamster, bhk, 72 h, 10 µM
Method in brief: as §1, with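 “DENV” for “WNV”, “1.5” for “about 3”, “Tetrazolium (MTS-type)” for “Tetrazolium”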

West Nile virus [8] = experiment: Antiviral activity against West Nile virus infected in BHK-WII RepRen1B cells assessed as inhibition of viral replication after 3 days by luciferase reporter gene assay; assay type: functional, organism-based; conditions: 72 h

| SMILES | CC50 [1] [µM] | Activity [2] | inhibition (dengue virus type 3) | inhibition [3] | Activity [4] | Activity (Human betaherpesvirus 5) | Activity (Hepatitis C virus) | inhibition at 10 µM (West Nile virus [5]) [%] | Activity [6] [%] | inhibition at 10 µM (Dengue virus) [%] | Activity [7] [%] | EC50 (West Nile virus [8]) [µM] |
| --- | --- | --- | --- | --- | --- | --- | --- | --- | --- | --- | --- | --- |
| Cc1cn([C@H]2C[C@H](NC(=O)C(c3ccccc3)(c3ccccc3)c3ccccc3)[C@@H](CO[Si](C)(C)C(C)(C)C)O2)c(=O)[nH]c1=O | 15 | inactive | Active | inactive | inactive | inactive | inactive | 54 | 100 | 28 | 100 | 9.9 |
| Cc1cn([C@H]2C[C@H](n3nncc3C3CC3)[C@@H](CO[Si](C)(C)C(C)(C)C)O2)c(=O)[nH]c1=O |  | inactive |  | inactive | inactive | inactive | inactive | 21 | 100 | 6.4 | 93 |  |
| Cc1cn([C@H]2C[C@H](n3nncc3-c3ccc(Oc4ccccc4)cc3)[C@@H](CO[Si](C)(C)C(C)(C)C)O2)c(=O)[nH]c1=O |  | inactive |  | inactive | inactive | inactive | inactive | 95 | 79 | 95 | 73 |  |
| Cc1cn([C@H]2C[C@H](n3nncc3COc3ccccc3)[C@@H](CO[Si](C)(C)C(C)(C)C)O2)c(=O)[nH]c1=O |  | inactive |  | inactive | inactive | inactive | inactive | 50 | 100 | 28 | 84 |  |
| Cc1cn([C@H]2C[C@H](n3nncc3-c3cccc4ccccc34)[C@@H](CO[Si](C)(C)C(C)(C)C)O2)c(=O)[nH]c1=O |  | inactive |  | inactive | inactive | inactive | inactive | 100 | 8 | 99 | 60 |  |
| C[S+](CC[C@H](N)C(=O)[O-])C[C@H]1O[C@@H](n2cnc3c(N)ncnc32)[C@H](O)[C@@H]1O (stereo partly specified) |  |  | Active |  |  |  |  |  |  |  |  |  |
| COc1ccc2cc(-c3cnnn3[C@H]3C[C@H](n4cc(C)c(=O)[nH]c4=O)O[C@@H]3CO[Si](c3ccccc3)(c3ccccc3)C(C)(C)C)ccc2c1 |  | inactive |  | inactive | inactive | inactive | inactive | 99 | 38 | 100 | 11 |  |
| Cc1cn([C@H]2C[C@H](NC(=O)c3c[nH]c4ccccc34)[C@@H](CO[Si](C)(C)C(C)(C)C)O2)c(=O)[nH]c1=O |  | inactive |  | inactive | inactive | inactive | inactive | 19 | 93 | 90 | 27 |  |
| Cc1cn([C@H]2C[C@H](NC(=O)c3ccc4ccccc4n3)[C@@H](CO[Si](C)(C)C(C)(C)C)O2)c(=O)[nH]c1=O |  | inactive |  | inactive | inactive | inactive | inactive | 24 | 89 | 51 | 98 |  |
| Nc1ncnc2c1ncn2[C@@H]1O[C@H](C[C@@H](N)CC[C@H](N)C(=O)O)[C@@H](O)[C@H]1O |  |  | Active |  |  |  |  |  |  |  |  |  |
| Cc1cn([C@H]2C[C@H](N3C(=O)CSC3c3ccccc3)[C@@H](CO[Si](C)(C)C(C)(C)C)O2)c(=O)[nH]c1=O (mixture of isomers) |  | inactive |  | inactive | inactive | inactive | inactive | 26 | 94 | 22 | 98 |  |
| Cc1cn([C@H]2C[C@H](n3cc(-c4cc5ccccc5c5ccccc45)nn3)[C@@H](CO[Si](C)(C)C(C)(C)C)O2)c(=O)[nH]c1=O |  | inactive |  | inactive | inactive | inactive | inactive | 97 | 100 | 77 | 81 |  |
| Cc1cn([C@H]2C[C@H](NC(=O)NC34CC5CC(CC(C5)C3)C4)[C@@H](CO[Si](C)(C)C(C)(C)C)O2)c(=O)[nH]c1=O | 16 |  | Active |  |  |  |  |  |  |  |  | 10 |
| Cc1cn([C@H]2C[C@H](N)[C@@H](CO[Si](C)(C)C(C)(C)C)O2)c(=O)[nH]c1=O |  | inactive |  | inactive | inactive | inactive | inactive | 0 | 100 | 0 | 100 |  |
| Cc1cn([C@H]2C[C@H](NC(=O)c3ccc4ccccc4c3)[C@@H](CO[Si](C)(C)C(C)(C)C)O2)c(=O)[nH]c1=O |  | inactive |  | inactive | inactive | inactive | inactive | 99 | 51 | 98 | 10 |  |
| Cc1cn([C@H]2C[C@H](NC(=O)c3c4ccccc4cc4ccccc34)[C@@H](CO[Si](C)(C)C(C)(C)C)O2)c(=O)[nH]c1=O |  | inactive |  | inactive | inactive | inactive | inactive | 0 | 100 | 7.6 | 98 |  |
| Cc1cn([C@H]2C[C@H](n3nncc3-c3cc4ccccc4c4ccccc34)[C@@H](CO[Si](C)(C)C(C)(C)C)O2)c(=O)[nH]c1=O |  | inactive |  | inactive | inactive | inactive | inactive | 99 | 69 | 21 | 100 |  |
| COc1ccc2cc(C(=O)N[C@H]3C[C@H](n4cc(C)c(=O)[nH]c4=O)O[C@@H]3CO[Si](C)(C)C(C)(C)C)ccc2c1 |  | inactive |  | inactive | inactive | inactive | inactive | 95 | 50 | 92 | 8 |  |
| COc1ccc2cc(-c3cnnn3[C@H]3C[C@H](n4cc(C)c(=O)[nH]c4=O)O[C@@H]3CO[Si](C(C)C)(C(C)C)C(C)C)ccc2c1 |  | inactive |  | inactive | inactive | inactive | inactive | 98 | 67 | 98 | 53 |  |
| Cc1cn([C@H]2C[C@H](n3nncc3-c3ccc(-c4ccccc4)cc3)[C@@H](CO[Si](C)(C)C(C)(C)C)O2)c(=O)[nH]c1=O |  | inactive |  | inactive | inactive | inactive | inactive | 100 | 10 | 99 | 47 |  |
